In paper PMC3631442 (ACS chemical biology, 2013):
No end group written: not given here. *: point of attachment. Biotin = O=C1N[C@H]2[C@H](CS[C@H]2CCCCC(=O)*)N1; PEG4 = NCCOCCOCCOCCOCCC(=O)O

How the values were obtained:
[1] = target: Bid BH3 BH3 (Homo sapiens) (UniProt P55957); settings: cited from earlier work
[2] = target: Puma BH3 BH3 (Homo sapiens) (UniProt Q9BXH1); settings: cited from earlier work
[3] = target: Bcl-2 (Homo sapiens, UniProt P10415); test: Fluorescence polarization competition with fluoresceinated Bim BH3; format: binding
[4] = target: Bcl-xL (Homo sapiens, UniProt Q07817); test: as above; format: binding
[5] = target: T1, Bfl-1 (Homo sapiens, UniProt Q16548); test: as above; format: binding
T1 sequence (Q16548 1-151 limits assumed): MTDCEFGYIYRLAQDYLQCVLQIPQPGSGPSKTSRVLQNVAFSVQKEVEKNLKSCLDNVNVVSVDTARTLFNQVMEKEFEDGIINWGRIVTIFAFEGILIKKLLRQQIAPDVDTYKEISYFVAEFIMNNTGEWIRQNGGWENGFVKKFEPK

[6] = target: T2, Bcl-w (Homo sapiens, UniProt Q92843); test: as above; format: binding
T2 sequence (Q92843 1-193): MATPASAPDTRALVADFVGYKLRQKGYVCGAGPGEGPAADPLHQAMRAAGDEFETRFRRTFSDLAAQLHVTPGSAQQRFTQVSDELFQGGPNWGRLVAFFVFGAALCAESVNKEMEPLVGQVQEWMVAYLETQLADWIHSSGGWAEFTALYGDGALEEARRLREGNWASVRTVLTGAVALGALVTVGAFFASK

[7] = target: T1, Bfl-1; test: Bio-layer interferometry; format: binding
Summary of the method: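 Biotinylated 23-residue test peptide (free N-terminus, amidated C-terminus), at 0.1 mg/ml, loaded on streptavidin biosensors to ~0.42 response units. Protein at 2–3 concentrations (30–250 nM) associated for 10 min, then dissociated for 60 min in 20 mM phosphate, 50 mM NaCl, 0.1% BSA, pH 7.5. Off-rate upper bound taken from signal fluctuation over 1000 s. Association phase fit for kon and Rmax.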

[8] = target: Mcl-1 (Homo sapiens, UniProt Q07820); test: Fluorescence polarization competition with fluoresceinated Bim BH3; format: binding
[9] = target: 18-residue fluoresceinated Bim BH3 peptide (human); test: fluorescence polarisation
[10] = target: T3, Bfl-1; test: fluorescence polarisation
T3 sequence (Q16548 whole entry, species assumed, looked up): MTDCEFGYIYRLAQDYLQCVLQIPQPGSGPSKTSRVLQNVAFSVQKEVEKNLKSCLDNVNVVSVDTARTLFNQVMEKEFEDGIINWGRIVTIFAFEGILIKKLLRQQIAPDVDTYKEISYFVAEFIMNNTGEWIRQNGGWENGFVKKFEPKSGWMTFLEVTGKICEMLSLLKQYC

[11] = target: Bcl-w (UniProt Q92843); test: fluorescence polarisation
[12] = target: T4, Bcl-2 (UniProt P10415 1-239); test: fluorescence polarisation
[13] = target: T5, Bcl-w (UniProt Q92843 1-193); test: fluorescence polarisation
[14] = target: T6, Bcl-xL (UniProt Q07817-1 1-233); test: fluorescence polarisation
[15] = target: T3, Bfl-1; test: fluorescence polarisation; remark: listed apart in the source
[16] = target: T7, Mcl-1 (UniProt Q07820 1-350); test: fluorescence polarisation
[17] = target: T6, Bcl-xL; test: BLI
[18] = target: T7, Mcl-1; test: BLI
[19] = target: T4, Bcl-2; test: fluorescence polarisation; remark: listed apart in the source
[20] = target: T5, Bcl-w; test: fluorescence polarisation; remark: listed apart in the source

T4 sequence (P10415 whole entry): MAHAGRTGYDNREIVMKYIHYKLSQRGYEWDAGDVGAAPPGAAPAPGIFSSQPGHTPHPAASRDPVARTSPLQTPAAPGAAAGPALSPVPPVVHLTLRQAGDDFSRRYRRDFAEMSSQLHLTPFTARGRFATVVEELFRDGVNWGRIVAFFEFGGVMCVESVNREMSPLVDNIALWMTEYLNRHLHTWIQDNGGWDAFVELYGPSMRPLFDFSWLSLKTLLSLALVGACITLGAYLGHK
Sequence of Mcl-1 (Homo sapiens, UniProt Q07820) (Q07820 whole entry): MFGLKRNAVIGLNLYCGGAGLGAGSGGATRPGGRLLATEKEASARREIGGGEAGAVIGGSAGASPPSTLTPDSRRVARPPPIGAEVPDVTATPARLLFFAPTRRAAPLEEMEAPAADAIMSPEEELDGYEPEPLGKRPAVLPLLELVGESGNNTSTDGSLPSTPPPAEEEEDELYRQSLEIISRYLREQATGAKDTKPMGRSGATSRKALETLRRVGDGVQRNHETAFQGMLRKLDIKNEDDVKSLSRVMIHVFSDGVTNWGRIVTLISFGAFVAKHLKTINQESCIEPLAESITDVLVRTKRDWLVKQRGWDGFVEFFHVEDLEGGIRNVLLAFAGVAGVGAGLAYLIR
T6 sequence (Q07817 whole entry): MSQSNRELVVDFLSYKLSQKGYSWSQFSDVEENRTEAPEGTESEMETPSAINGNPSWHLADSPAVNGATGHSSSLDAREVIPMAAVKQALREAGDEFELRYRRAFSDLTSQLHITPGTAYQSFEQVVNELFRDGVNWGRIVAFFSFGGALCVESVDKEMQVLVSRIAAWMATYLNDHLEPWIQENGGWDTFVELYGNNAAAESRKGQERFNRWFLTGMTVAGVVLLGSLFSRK
T7 sequence (Q07820 whole entry): as the sequence (Q07820 whole entry) above
Sequence of Bcl-2 (Homo sapiens, UniProt P10415) (P10415 whole entry): as the sequence (P10415 whole entry) above
Sequence of Puma BH3 BH3 (Homo sapiens) (Q9BXH1 130-155): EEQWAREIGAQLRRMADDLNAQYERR
Sequence of Bid BH3 BH3 (Homo sapiens) (P55957 79-104): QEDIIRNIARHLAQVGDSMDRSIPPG
Sequence of Bcl-xL (Homo sapiens, UniProt Q07817) (Q07817 whole entry): as the sequence (Q07817 whole entry) above

For Bfl-1 (from UniProt Q16548), the Kd [1] is listed as 50 nM and the Kd [2] is listed as 50 nM.

With Ac-RPEIWIAQGLRRIGDTWNAYYAR-NH2 [FW1] the Ki [3] was 20 to 30 nM, the Ki [4] was 20 to 30 nM and the “fold lower Ki for Bfl-1 compared to Bcl-w” value ([5]; from competition FP Ki values) was ~ 37 fold.

In the case of Ac-RPEIWIAQELRRAGDVLNAYYAR-NH2 [FA1], the Ki [6] is reported as 2 ± 1 nM, the Kd [7] is reported as at most 0.3 nM and the koff ([7]; pH 7.5, read-out: upper limit on koff, dissociation of Bfl-1 from surface-bound peptide) is reported as at most 1.5e-05 s⁻¹. For the same molecule, the Ki [8] was 1 ± 0.1 nM.

In the case of RPEIWMAQVLRRFGDLLNAYYAR [FD2], the Ki [5] is reported as 3.8 ± 0.7 nM, the “specificity for Bfl-1 over Bcl-xL, Bcl-2 and Bcl-w” value ([5]; from competition FP Ki values) is reported as 4-60 fold and the Ki [8] is reported as 1 ± 0.1 nM.

Ac-RPEIWLAQYLRRLGDQINAYYAR-NH2 [FD1] showed a Ki [5] of 0.7 ± 0.2 nM.

Bfl-1 (domain or fragment) showed a Kd [9] of 4 nM.

Work on Bim_D3fK with E3gV (peptide) yielded a fold increase in binding against Bim D3fK [10] of 2 fold and a fold weakening of binding against Bim D3fK [11] of 2.5 fold.

H-RPEIWMAQVLRRFGDLLNAYYAR-OH [FD2] gave a Ki [12] of 223 nM, a Ki [13] of 104 nM and a Ki [14] of 18 nM. For the same molecule, the Ki [15] was 3.8 nM.

In the case of Ac-RPEIWIAQGLRRIGDTWNAYYAR-NH2 [FW1 (unlabeled, 23 residues)], the Ki [12] is reported as 31 nM, the Ki [13] is reported as 298 nM and the Ki [14] is reported as 20 nM. The Ki [16] was 0.2 nM.

B1: Biotinylated FA1 (peptide)
peptide: {Biotin-PEG4}-RPEIWIAQELRRAGDVLNAYYAR-NH2
SMILES: CC[C@H](C)[C@H](NC(=O)[C@H](Cc1c[nH]c2ccccc12)NC(=O)[C@@H](NC(=O)[C@H](CCC(=O)O)NC(=O)[C@@H]1CCCN1C(=O)[C@H](CCCNC(=N)N)NC(=O)CCOCCOCCOCCOCCNC(=O)CCCC[C@@H]1SC[C@@H]2NC(=O)N[C@@H]21)[C@@H](C)CC)C(=O)N[C@@H](C)C(=O)N[C@@H](CCC(N)=O)C(=O)N[C@@H](CCC(=O)O)C(=O)N[C@@H](CC(C)C)C(=O)N[C@@H](CCCNC(=N)N)C(=O)N[C@@H](CCCNC(=N)N)C(=O)N[C@@H](C)C(=O)NCC(=O)N[C@@H](CC(=O)O)C(=O)N[C@H](C(=O)N[C@@H](CC(C)C)C(=O)N[C@@H](CC(N)=O)C(=O)N[C@@H](C)C(=O)N[C@@H](Cc1ccc(O)cc1)C(=O)N[C@@H](Cc1ccc(O)cc1)C(=O)N[C@@H](C)C(=O)N[C@@H](CCCNC(=N)N)C(N)=O)C(C)C
For B1, the Kd [17] was about 33 nM and the Kd [18] was about 6 nM.

Ac-IWIAQELRRIGDEFNAYY-NH2 (also: fluoresceinated, site not given here) [18-residue fluoresceinated Bim BH3 peptide] showed a Kd [19] of 5 nM and a Kd [20] of 15 nM.

With Ac-RPEIWIAQELRRAGDVLNAYYAR-NH2 [FA1 (unlabeled, 23 residues)] the Ki [12] was 313 nM and the Ki [14] was 8 nM.

Ac-RPEIWLAQYLRRLGDQINAYYAR-NH2 [FD1] showed a Ki [12] of 7 nM, a Ki [13] of 12 nM and a Ki [14] of 5 nM. It also gave a Ki [16] of 0.1 nM and a Ki [15] of 0.7 nM.
